Assay outcomes: PubChem BioAssay, Sanford-Burnham Center for Chemical Genomics
Sampled rows, rich in hits. Any-hit rate of the full collection: about 0.79%.
hIAP act – increases human intestinal alkaline phosphatase activity; P09923; purified human IAP, CDP-Star luminescence, 30 min; stronger effect = higher value; 1 = vehicle-only enzyme, 0 = enzyme-free background; activation factor at 10 µM; hit rate 0.16% among 330,000; AID 2524;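 active = activation factor of the enzyme at least 2-fold when tested at 20 µM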
Target sequence (P09923 whole entry, looked up): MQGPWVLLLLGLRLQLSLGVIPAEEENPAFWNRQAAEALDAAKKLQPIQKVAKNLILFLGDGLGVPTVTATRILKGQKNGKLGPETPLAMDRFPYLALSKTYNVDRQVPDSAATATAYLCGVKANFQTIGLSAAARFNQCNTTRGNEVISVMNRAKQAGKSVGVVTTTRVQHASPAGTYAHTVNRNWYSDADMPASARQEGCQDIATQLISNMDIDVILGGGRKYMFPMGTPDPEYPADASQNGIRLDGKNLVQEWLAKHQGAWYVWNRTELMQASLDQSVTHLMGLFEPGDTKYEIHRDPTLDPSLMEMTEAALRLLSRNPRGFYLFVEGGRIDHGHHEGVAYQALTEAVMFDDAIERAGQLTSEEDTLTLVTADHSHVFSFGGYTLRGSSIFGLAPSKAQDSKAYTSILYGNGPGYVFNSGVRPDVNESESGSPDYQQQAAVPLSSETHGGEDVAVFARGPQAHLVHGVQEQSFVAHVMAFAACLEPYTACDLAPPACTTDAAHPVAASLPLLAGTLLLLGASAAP
hIAP block – human IAP inhibition; hit rate 0.12% among 330,000; inhibition, % at 10 µM; AID 2544; P09923; purified IAP, CDP-Star luminescence, 30 min;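 active = inhibition reaching a set limit with compound at 10 µM in the primary screen, cut at about 35% in these data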;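 also: plate controls were DMSO wells with enzyme for no effect and no-enzyme buffer wells for full effect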
mIAP activ – mouse IAP activation. muIAP, CDP-Star luminescence, 30 min; stronger effect = higher value; 1 = vehicle-only enzyme signal, 0 = enzyme-free wells. activation factor at 10 µM. hit rate 0.24% among 330,000;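 active = activation factor of at least 2 at 20 µM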
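System: mouse IAP enzyme. Reagent: CDP-Star chemiluminescent phosphatase substrate. Benchmarks: DMSO wells, no-enzyme wells. Times: 30 min enzyme-substrate-compound incubation at room temperature. Detection: luminescence from enzymatic CDP-Star hydrolysis. Doses: test compounds delivered from DMSO solution.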
bIAP act – increases bovine intestinal alkaline phosphatase activity; purified bovine IAP, CDP-star luminescence, 30 min; stronger effect = higher value; fold of DMSO-control signal, blank-subtracted; activation factor at 20 µM; hit rate 0.17% among 200,000; AID 1016;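 active = activation factor of 2 or more at 20 µM, a signal rise over negative controls twice the positive control's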
mIAP inh – mouse IAP inhibition; purified mouse IAP, CDP-Star luminescence, 30 min; inhibition, % at 10 µM; hit rate 0.2% among 330,000;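 active = inhibition of at least 40% at 10 µM in the primary screen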;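 also: plate controls were DMSO with enzyme for no effect and no enzyme wells for full effect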
bIAP inh – intestinal alkaline phosphatase (bovine) inhibition. AID 1019. 190,000 tested, under 10 active. inhibition, % at 20 µM. purified bovine IAP, CDP-star luminescence, 30 min;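 active = over 50% inhibition of intestinal alkaline phosphatase at 20 µM in the single-dose screen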
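Incubation: 30 min reaction at room temperature / Material: purified bovine intestinal alkaline phosphatase (IAP) enzyme / Input: enzyme at 1/65,000,000 dilution / Dosing: 20 µM single dose / Signal: CDP-star luminescence signal / Reagent: CDP-star chemiluminescent phosphatase substrate, 30 µM final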
mIAP inh conf – mouse IAP inhibition confirmation; shares compounds with mIAP inh; AID 434971; hit rate 4.7% among 11,000; inhibition, % at 10 µM; purified mouse IAP, CDP-Star luminescence, 30 min;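 active = inhibition of at least 40% at 10 µM in either of the two replicates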;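 also: plate controls were DMSO wells with enzyme for no effect and buffer wells lacking enzyme for full effect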
Active calls of the source: *; i = inactive; nt = not tested or not shown.

SMILES | hIAP act | hIAP block | mIAP activ | bIAP act | mIAP inh | bIAP inh | mIAP inh conf
Cc1ccc(N2CC(C(=O)N3CCC(C(=O)NC(C)(C)C)CC3)CC2=O)cc1 (configuration not stated) | 0.984 | 1.6 | 1.11 | nt | -10.6 | nt | nt
N/C(=N\OC(=O)c1cccc2ccccc12)c1cccc([N+](=O)[O-])c1 | 0.946 | 5.4 | 1.03 | 0.9 | -2.6 | 11.2 | nt
COc1ccc(C2CC(c3ccccc3Cl)=NN2c2ccc(S(N)(=O)=O)cc2)cc1 (configuration not stated) | nt | nt | 2.21* | nt | -121.5 | nt | -117.8
O=C(CCl)Nc1nc(-c2ccco2)c(-c2ccco2)s1 | 1.06 | -6.2 | 0.232 | 1 | 76.8* | 1.4 | 73.9*
Cc1ccnc(NC(=O)CCN2C(=O)c3ccccc3S2(=O)=O)n1 | 1.1 | -10.5 | 0.957 | nt | 4.3 | nt | nt
C[C@@H]1O[C@@H](O[C@H]2[C@H](O)[C@@H](O)[C@H](Oc3c(-c4ccc(O)c(O)c4)oc4cc(O)cc(O)c4c3=O)O[C@@H]2CO)[C@H](O)[C@H](O)[C@H]1O | 0.785 | 21.5 | 0.423 | nt | 57.7* | nt | 48.0*
CCOC(=O)CN1NC2(CCCCCCC2)NC1=S | 0.894 | 10.6 | 0.902 | nt | 9.8 | nt | nt
Cc1cc(/C=C2\SC(=S)NC2=O)c(C)n1-c1cccc(O)c1 | 0.882 | 11.8 | 0.236 | nt | 76.4* | nt | 74.7*
COc1ccc(N=C2SC(C(=O)O)CC(=O)N2Cc2ccc(OC)c(OC)c2)cc1 (configuration not stated) | 0.921 | 7.9 | 1 | 1 | -0.3 | 1.1 | nt
NC(=O)CC1Nc2cccc3cccc(c23)NC1=O (configuration not stated) | 1.17 | -16.9 | 0.592 | 0.9 | 40.8* | 5.0 | 50.4*
COc1cccc(-c2cc(C(=O)N3CCc4ccccc4C3)[nH]n2)c1 | 0.991 | 0.9 | 1.14 | nt | -14.2 | nt | nt
CS(=O)(=O)c1nc([N+](=O)[O-])nn1CCCc1ccccc1 | 0.975 | 2.5 | 0.978 | nt | 2.2 | nt | nt
C#CCOCCOCCOCCNc1nc(N2CCN(C(=O)CCCCCCCCCCNC(=O)Cn3cc(C[C@@H](C)O)nn3)CC2)nc(N2CCN(C(=O)CCCCCCCCCCNC(=O)[C@@H](CCSC)n3cc(CCO)nn3)CC2)n1 | 0.939 | 6.1 | 2.84* | nt | -184.0 | nt | -96.8
c1coc(CSSCc2ccco2)c1 | 1.02 | -1.9 | 0.292 | nt | 70.8* | nt | 75.2*
C#CCOCCOCCOCCNc1nc(N2CCN(C(=O)[C@H]([C@@H](C)CC)n3cc(CCCN=C(N)N)nn3)CC2)nc(N2CCN(C(=O)[C@H]([C@@H](C)CC)n3cc(CCCN=C(N)N)nn3)CC2)n1 | 0.752 | 24.8 | 1.08 | 0.7 | -7.8 | 32.3 | nt
C#CCOCCOCCOCCNc1nc(N2CCN(C(=O)CCCCCCCCCCNC(=O)Cn3cc(CCCCCN)nn3)CC2)nc(N2CCN(C(=O)CCCCCCCCCCNC(=O)[C@H]([C@@H](C)CC)n3cc(CCCCN=C(N)N)nn3)CC2)n1 | 1.19 | -19.1 | 9.74* | nt | i | nt | i
Cc1ccc(NC(=O)c2ccc3c(c2)N(CC(=O)NC(C)C)C(=O)C(C)(C)O3)cc1 | 1.04 | -3.8 | 1.01 | nt | -1.5 | nt | nt
O=C(CN1C(=O)NC2(CCCC2)C1=O)OCc1cc(=O)n2cc(Br)ccc2n1 | 1.02 | -1.7 | 1.06 | nt | -6.1 | nt | nt
O=C(Nc1ccc(F)c(Cl)c1)Nc1csc2ccccc12 | 0.922 | 7.8 | 4.87* | nt | -386.9 | nt | -115.2
C#CCOCCOCCOCCNc1nc(N2CCN(C(=O)CCCCCCCCCCNC(=O)Cn3cc(CCCCCN)nn3)CC2)nc(N2CCN(C(=O)CCCCCCCCCCNC(=O)[C@@H](CCSC)n3cc(CCO)nn3)CC2)n1 | 1.14 | -13.5 | 4.21* | nt | -320.7 | nt | -256.4
O=C1/C(=C/C=C/c2ccco2)SC(=S)N1NS(=O)(=O)c1ccccc1 | 1.22 | -21.7 | 0.163 | nt | 83.7* | nt | 91.2*
CCS(=O)(=O)n1nc(-c2ccco2)nc1SC | 0.989 | 1.1 | 0.776 | 0.9 | 22.4 | 6.2 | 35.6*
Cc1ccc(/C=C/C2=Cc3c(sc(NC(=O)CSc4n[nH]c(N)n4)c3C#N)C(C)(C)C2)o1 | 1.16 | -15.7 | 0.531 | 0.9 | 46.9* | 12.0 | 50.8*
Cc1nn(C(=O)CCC(=O)NCCc2ccccc2)c2ccccc12 | 0.869 | 13.1 | 0.955 | nt | 4.5 | nt | nt
Cc1nc(CN2CCN(Cc3nc(C(c4ccccc4)c4ccccc4)no3)CC2)cs1 | 0.928 | 7.2 | 0.898 | 0.9 | 10.2 | 9.1 | nt
SMILES | hIAP act | hIAP block | mIAP activ | bIAP act | mIAP inh | bIAP inh | mIAP inh conf
CCOc1ccc(CCNC(=O)CN2C(=O)c3cccnc3Oc3ccc(Cl)cc32)cc1 | 0.869 | 13.1 | 1.01 | nt | -0.8 | nt | nt
CCN(CC)C(=O)COc1ccc(S(=O)(=O)N2CCCC2)cc1 | 1.11 | -11.4 | 0.965 | nt | 3.5 | nt | nt
Cc1c(C(=O)N/N=C/c2ccncc2)nnn1-c1nonc1N | 0.968 | 3.2 | 1 | nt | -0.3 | nt | nt
Cc1ccc(C2=NC(=O)/C(=C/c3cc(O)c(O)c(Br)c3)S2)cc1 | 0.86 | 14.0 | 0.474 | 0.7 | 52.6* | 29.0 | 59.9*
COc1cc(OC)c2c(c1O)OC(c1ccccc1)CC2=O (configuration not stated) | 0.97 | 3.0 | 0.463 | 0.9 | 53.7* | 8.4 | 62.2*
O=C(CNc1cccc2ccccc12)N/N=C/C=C/c1ccco1 | 0.897 | 10.3 | 0.387 | 0.9 | 61.3* | 14.4 | 58.6*
O=C(Nc1ccc(Cl)cc1)NC1CCCCC1Cc1ccco1 (configuration not stated) | 1.21 | -20.5 | 7.83* | 1.6 | i | -55.9 | -110.8
CCc1cccc(CC)c1NC(=O)CN1C2CCCC1CC(NC(=O)Nc1cccc(OC)c1)C2 (configuration not stated) | 1.91 | -91.4 | 2.75* | 1.4 | -174.8 | -38.8 | -136.2
COc1cccc(OC)c1OCCCN1CCC(Cc2ccccc2)CC1 | 0.859 | 14.1 | 1.05 | nt | -4.6 | nt | nt
CC(C)(C)OC(=O)CC1(C#N)c2ccccc2C(Br)=CN1C(=O)c1ccccc1 (configuration not stated) | 1.05 | -5.1 | 0.944 | nt | 5.6 | nt | nt
O=C1c2c(O)cc(O)cc2O[C@H](c2ccc(O)c(O)c2)[C@@H]1O | 0.911 | 8.9 | 0.364 | 0.8 | 63.6* | 23.9 | 58.5*
O=C(O)C1Nc2c(O)cc(Cl)c([N+](=O)[O-])c2C2C=CCC12 (configuration not stated) | 1.1 | -9.6 | 0.248 | 0.8 | 75.2* | 16.9 | 79.3*
CSC1=NSC2=NC(=O)/C(=C/c3coc4ccc(O)cc4c3=O)C(=N)N12 | 1.04 | -4.5 | 0.441 | 0.6 | 55.9* | 37.0 | 54.8*
C1CCN(C2CCN(c3nc4nonc4nc3N3CCSCC3)CC2)C1 | 0.871 | 12.9 | 0.928 | 1.1 | 7.2 | -12.5 | nt
CCCCOc1ccc(NC(=O)C(=O)NCCCn2ccnc2)cc1 | 1.12 | -12.5 | 0.886 | 1.3 | 11.4 | -25.0 | nt
O=C(/C=C/c1ccco1)NC(=S)Nc1ccc(C(=O)O)cc1 | 1.17 | -16.8 | 0.566 | nt | 43.4* | nt | 66.7*
COc1ccc(/C=C/C(=O)OCC(=O)NCc2ccccc2Cl)cc1OC | 1.21 | -21.0 | 1.11 | nt | -11.2 | nt | nt
CC(C)N1CC(C(=O)Nc2ccccc2)CC1=O (configuration not stated) | 1.15 | -15.2 | 1.02 | 0.9 | -2.0 | 6.9 | nt
O=C1/C(=C\c2ccc(O)cc2)SC(=S)N1c1cccnc1 | 0.749 | 25.1 | 0.806 | 0.7 | 19.4 | 26.1 | nt
Cc1cccc(S(=O)Cc2ccc(C(=O)N3CCOCC3)o2)c1 (configuration not stated) | 1.07 | -7.5 | 0.983 | nt | 1.7 | nt | nt
